{"source": "ChEMBL document CHEMBL5724801", "about": "“EUbOPEN Chemogenomics Library - Multiplex” (2024)", "system": "U2OS", "experiment": "Multiplex assay against U2OS", "type": "toxicity, cell-based", "conditions": "human", "in_short": "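Imaging took place on a CQ1 microscope at 37°C and 5% CO2 once compound had been added to live cells stained at seeding with Hoechst33342, BioTracker Green Microtubule Cytoskeleton Dye, MitoTracker Red and Annexin V Alexa Fluor 680. CellPathfinder machine-learning gating classed cells as Hoechst high-intensity objects or normal cells, classed normal cells as having healthy, pyknosed or fragmented nuclei, and classed pyknosed cells as mitotic or apoptotic. Tubulin, mitochondrial-mass and membrane-permeability phenotypes are per cents of the healthy-nucleus cells.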", "key": {"[1]": {"conditions": "12 h, 1 µM, compound concentration 1 uM"}, "[2]": {"conditions": "12 h, 10 µM, compound concentration 10 uM"}, "[3]": {"conditions": "24 h, 1 µM, compound concentration 1 uM"}, "[4]": {"conditions": "24 h, 10 µM, compound concentration 10 uM"}, "[5]": {"conditions": "48 h, 1 µM, compound concentration 1 uM"}, "[6]": {"conditions": "48 h, 10 µM, compound concentration 10 uM"}}, "note": "Several values for one entry are separate records, joined by “and”; a condition that tells them apart may be missing. Equal values may be shown once.", "data": [{"smiles": "S=c1[nH]nc(-c2cccs2)n1-c1ccccc1", "values": [{"measurement": "Population Apoptotic (%)", "setting": "[1]", "value": "50% and 31.82%"}, {"measurement": "Population Fragmented Nuclei (%)", "setting": "[1]", "value": "2.88% and 1.49%"}, {"measurement": "Population Healthy Nuclei (%)", "setting": "[1]", "value": "87.7% and 82.09%"}, {"measurement": "Population Hoechst High Intensity Objects (%)", "setting": "[1]", "value": 0, "unit": "%"}, {"measurement": "Population Membrane Permeable-Phenotype (%)", "setting": "[1]", "value": "0% and 3.64%"}, {"measurement": "Population Mitochondria Different-Phenotype (%)", "setting": "[1]", "value": "0.3% and 2.73%"}, {"measurement": "Population Mitotic Cells (%)", "setting": "[1]", "value": "50% and 68.18%"}, {"measurement": "Population Normal (%)", "setting": "[1]", "value": 100, "unit": "%"}, {"measurement": "Population Pyknosed Nuclei (%)", "setting": "[1]", "value": "9.42% and 16.42%"}, {"measurement": "Population Tubulin-Different-Phenotype (%)", "setting": "[1]", "value": "0.3% and 0%"}, {"measurement": "Total Cell Count", "setting": "[1]", "value": "382 and 134"}, {"measurement": "Population Apoptotic (%)", "setting": "[2]", "value": "41.82% and 31.25%"}, {"measurement": "Population Fragmented Nuclei (%)", "setting": "[2]", "value": "1.86% and 4.61%"}, {"measurement": "Population Healthy Nuclei (%)", "setting": "[2]", "value": "83.55% and 84.87%"}, {"measurement": "Population Hoechst High Intensity Objects (%)", "setting": "[2]", "value": 0, "unit": "%"}, {"measurement": "Population Membrane Permeable-Phenotype (%)", "setting": "[2]", "value": "0.32% and 5.43%"}, {"measurement": "Population Mitochondria Different-Phenotype (%)", "setting": "[2]", "value": "0.32% and 5.43%"}, {"measurement": "Population Mitotic Cells (%)", "setting": "[2]", "value": "58.18% and 68.75%"}, {"measurement": "Population Normal (%)", "setting": "[2]", "value": 100, "unit": "%"}, {"measurement": "Population Pyknosed Nuclei (%)", "setting": "[2]", "value": "14.59% and 10.53%"}, {"measurement": "Population Tubulin-Different-Phenotype (%)", "setting": "[2]", "value": "0.63% and 0%"}, {"measurement": "Total Cell Count", "setting": "[2]", "value": "377 and 152"}, {"measurement": "Population Apoptotic (%)", "setting": "[3]", "value": "38.78% and 38.46%"}, {"measurement": "Population Fragmented Nuclei (%)", "setting": "[3]", "value": "1.97% and 1.6%"}, {"measurement": "Population Healthy Nuclei (%)", "setting": "[3]", "value": "88.36% and 84.57%"}, {"measurement": "Population Hoechst High Intensity Objects (%)", "setting": "[3]", "value": "0.2% and 0%"}, {"measurement": "Population Membrane Permeable-Phenotype (%)", "setting": "[3]", "value": "0.22% and 3.14%"}, {"measurement": "Population Mitochondria Different-Phenotype (%)", "setting": "[3]", "value": "0.22% and 3.14%"}, {"measurement": "Population Mitotic Cells (%)", "setting": "[3]", "value": "61.22% and 61.54%"}, {"measurement": "Population Normal (%)", "setting": "[3]", "value": "99.8% and 100%"}, {"measurement": "Population Pyknosed Nuclei (%)", "setting": "[3]", "value": "9.66% and 13.83%"}, {"measurement": "Population Tubulin-Different-Phenotype (%)", "setting": "[3]", "value": "0.89% and 0%"}, {"measurement": "Total Cell Count", "setting": "[3]", "value": "508 and 188"}, {"measurement": "Population Apoptotic (%)", "setting": "[4]", "value": "38.46% and 40%"}, {"measurement": "Population Fragmented Nuclei (%)", "setting": "[4]", "value": "2.57% and 1.6%"}, {"measurement": "Population Healthy Nuclei (%)", "setting": "[4]", "value": "87.15% and 87.77%"}, {"measurement": "Population Hoechst High Intensity Objects (%)", "setting": "[4]", "value": 0, "unit": "%"}, {"measurement": "Population Membrane Permeable-Phenotype (%)", "setting": "[4]", "value": "0.91% and 5.45%"}, {"measurement": "Population Mitochondria Different-Phenotype (%)", "setting": "[4]", "value": "0.23% and 3.03%"}, {"measurement": "Population Mitotic Cells (%)", "setting": "[4]", "value": "61.54% and 60%"}, {"measurement": "Population Normal (%)", "setting": "[4]", "value": 100, "unit": "%"}, {"measurement": "Population Pyknosed Nuclei (%)", "setting": "[4]", "value": "10.28% and 10.64%"}, {"measurement": "Population Tubulin-Different-Phenotype (%)", "setting": "[4]", "value": "0.91% and 1.21%"}, {"measurement": "Total Cell Count", "setting": "[4]", "value": "506 and 188"}, {"measurement": "Population Apoptotic (%)", "setting": "[5]", "value": "48.15% and 60%"}, {"measurement": "Population Fragmented Nuclei (%)", "setting": "[5]", "value": "1.9% and 2.52%"}, {"measurement": "Population Healthy Nuclei (%)", "setting": "[5]", "value": "90.4% and 84.91%"}, {"measurement": "Population Hoechst High Intensity Objects (%)", "setting": "[5]", "value": "0.09% and 0%"}, {"measurement": "Population Membrane Permeable-Phenotype (%)", "setting": "[5]", "value": "0.84% and 0.74%"}, {"measurement": "Population Mitochondria Different-Phenotype (%)", "setting": "[5]", "value": "0% and 3.7%"}, {"measurement": "Population Mitotic Cells (%)", "setting": "[5]", "value": "51.85% and 40%"}, {"measurement": "Population Normal (%)", "setting": "[5]", "value": "99.91% and 100%"}, {"measurement": "Population Pyknosed Nuclei (%)", "setting": "[5]", "value": "7.7% and 12.58%"}, {"measurement": "Population Tubulin-Different-Phenotype (%)", "setting": "[5]", "value": "0.63% and 0%"}, {"measurement": "Population Apoptotic (%)", "setting": "[6]", "value": "25.3% and 58.62%"}, {"measurement": "Population Fragmented Nuclei (%)", "setting": "[6]", "value": "3.4% and 3.18%"}, {"measurement": "Population Healthy Nuclei (%)", "setting": "[6]", "value": "88.05% and 87.58%"}, {"measurement": "Population Hoechst High Intensity Objects (%)", "setting": "[6]", "value": 0, "unit": "%"}, {"measurement": "Population Membrane Permeable-Phenotype (%)", "setting": "[6]", "value": "1.29% and 2.18%"}, {"measurement": "Population Mitochondria Different-Phenotype (%)", "setting": "[6]", "value": "0.12% and 3.27%"}, {"measurement": "Population Mitotic Cells (%)", "setting": "[6]", "value": "74.7% and 41.38%"}, {"measurement": "Population Normal (%)", "setting": "[6]", "value": 100, "unit": "%"}, {"measurement": "Population Pyknosed Nuclei (%)", "setting": "[6]", "value": "8.55% and 9.24%"}, {"measurement": "Population Tubulin-Different-Phenotype (%)", "setting": "[6]", "value": "0.94% and 0%"}]}, {"smiles": "Cn1cnc(-c2cnc(O[C@H]3CCN(C(=O)Cc4ccc(OC(F)(F)F)cc4)C[C@H]3F)c(C(N)=O)c2)c1", "values": [{"measurement": "Population Apoptotic (%)", "setting": "[1]", "value": "46.88% and 25%"}, {"measurement": "Population Healthy Nuclei (%)", "setting": "[1]", "value": "91.05% and 84.18%"}, {"measurement": "Population Hoechst High Intensity Objects (%)", "setting": "[1]", "value": 0, "unit": "%"}, {"measurement": "Population Mitotic Cells (%)", "setting": "[1]", "value": "53.12% and 75%"}, {"measurement": "Population Normal (%)", "setting": "[1]", "value": 100, "unit": "%"}, {"measurement": "Population Pyknosed Nuclei (%)", "setting": "[1]", "value": "8.42% and 13.56%"}, {"measurement": "Population Apoptotic (%)", "setting": "[2]", "value": "38.46% and 23.33%"}, {"measurement": "Population Healthy Nuclei (%)", "setting": "[2]", "value": "82.47% and 74.67%"}, {"measurement": "Population Hoechst High Intensity Objects (%)", "setting": "[2]", "value": "0.26% and 0%"}, {"measurement": "Population Mitotic Cells (%)", "setting": "[2]", "value": "61.54% and 76.67%"}, {"measurement": "Population Normal (%)", "setting": "[2]", "value": "99.74% and 100%"}, {"measurement": "Population Pyknosed Nuclei (%)", "setting": "[2]", "value": "16.75% and 20%"}, {"measurement": "Population Apoptotic (%)", "setting": "[3]", "value": "37.74% and 45.16%"}, {"measurement": "Population Healthy Nuclei (%)", "setting": "[3]", "value": "89.71% and 85.37%"}, {"measurement": "Population Hoechst High Intensity Objects (%)", "setting": "[3]", "value": "0.17% and 0%"}, {"measurement": "Population Mitotic Cells (%)", "setting": "[3]", "value": "62.26% and 54.84%"}, {"measurement": "Population Normal (%)", "setting": "[3]", "value": "99.83% and 100%"}, {"measurement": "Population Pyknosed Nuclei (%)", "setting": "[3]", "value": "9.09% and 12.6%"}, {"measurement": "Population Apoptotic (%)", "setting": "[4]", "value": "46.15% and 28.21%"}, {"measurement": "Population Healthy Nuclei (%)", "setting": "[4]", "value": "86.69% and 75.26%"}, {"measurement": "Population Hoechst High Intensity Objects (%)", "setting": "[4]", "value": "0% and 0.51%"}, {"measurement": "Population Mitotic Cells (%)", "setting": "[4]", "value": "53.85% and 71.79%"}, {"measurement": "Population Normal (%)", "setting": "[4]", "value": "100% and 99.49%"}, {"measurement": "Population Pyknosed Nuclei (%)", "setting": "[4]", "value": "12.36% and 20.1%"}, {"measurement": "Population Apoptotic (%)", "setting": "[5]", "value": "32.56% and 44.19%"}, {"measurement": "Population Healthy Nuclei (%)", "setting": "[5]", "value": "89.01% and 86.44%"}, {"measurement": "Population Hoechst High Intensity Objects (%)", "setting": "[5]", "value": "0% and 0.24%"}, {"measurement": "Population Mitotic Cells (%)", "setting": "[5]", "value": "67.44% and 55.81%"}, {"measurement": "Population Normal (%)", "setting": "[5]", "value": "100% and 99.76%"}, {"measurement": "Population Pyknosed Nuclei (%)", "setting": "[5]", "value": "7.88% and 10.41%"}, {"measurement": "Population Apoptotic (%)", "setting": "[6]", "value": "53.41% and 48.57%"}, {"measurement": "Population Healthy Nuclei (%)", "setting": "[6]", "value": "86.7% and 85.71%"}, {"measurement": "Population Hoechst High Intensity Objects (%)", "setting": "[6]", "value": 0, "unit": "%"}, {"measurement": "Population Mitotic Cells (%)", "setting": "[6]", "value": "46.59% and 51.43%"}, {"measurement": "Population Normal (%)", "setting": "[6]", "value": 100, "unit": "%"}, {"measurement": "Population Pyknosed Nuclei (%)", "setting": "[6]", "value": "9.51% and 11.63%"}]}]}
